Data from ChEMBL document CHEMBL1153140, “Piperidyl amides as novel, potent and orally active mGlu5 receptor antagonists with anxiolytic-like activity” (Bioorg Med Chem Lett, 2010).
In brackets after ≈: the same amount, converted by molar mass. Activity calls are given as the source filed them. The rule behind the calls is not given here.

How the values were obtained:
[1] = molecular target: Metabotropic glutamate receptor 1 (Homo sapiens, UniProt Q13255); test: Inhibition of human mGluR1
[2] = AUC in Sprague-Dawley rat at 30 umol/kg, po; type: ADME, organism-based; details: plasma
Procedure, shortened: (§1)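 Sprague-Dawley rats (n = 3/group) dosed orally once at 30 µmol/kg. Plasma Cmax, Tmax and AUC determined.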

Glutamate NMDA receptor = test: Displacement of radioligand from glutamate and glycine binding site of NMDA receptor in rat brain membrane; type: cell membranes
Procedure, shortened: (§2)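 Radioligand displacement in rat brain membranes: AMPA (glutamate site), kainate (glutamate site) and NMDA (glutamate and glycine sites).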

Mus musculus = test: Anxiolytic-like activity in mouse assessed as reduction of stress-induced hyperthermia at 3 to 10 mg/kg, po; type: functional, organism-based
[3] = Intrinsic clearance in human liver microsomes; type: ADME, Microsome
[4] = Displacement of radioligand from glutamate binding site of AMPA receptor in rat brain membrane; type: cell membranes; procedure, shortened: as §2
[5] = molecular target: T1, Metabotropic glutamate receptor 5 (Homo sapiens, UniProt P41594); test: Antagonist activity at human mGluR5 assessed as inhibition of glutamate-induced elevation of intracellular calcium concentration; type: functional, cell-based
[6] = Ratio of drug level in brain to plasma in Sprague-Dawley rat at 10 umol/kg, iv; type: ADME
Procedure, shortened: (§3)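 Single-dose pharmacokinetic study in Sprague-Dawley rats, n = 3 per group, given one oral or one iv bolus dose. Drug concentrations were followed over time in plasma and brain. The ratio is the brain AUC divided by the plasma AUC.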

Rattus norvegicus [7] = organism: Rattus norvegicus; test: Anxiolytic-like activity in rat assessed as reduction in electric foot shock-induced fear-potentiation startle; type: functional, organism-based
Procedure, shortened: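 Rats fear-conditioned by 20 pairings of light (5 s) with footshock (0.5 mA, 0.5 s) on two successive days. On day 3, oral dosing (3–30 mg/kg, n = 10/group). 1 h later, startle to a noise burst measured with and without light, 12 presentations each; FPS taken as the difference. Multifactorial ANOVA with Dunnett post-hoc.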

Rattus norvegicus [8] = test: Anxiolytic-like activity in water-deprived rat assessed as increase in electrical shock-stimulated lick at 10 to 30 mg/kg, po administered 1 hr before test by Vogel conflict test; type: functional, organism-based
[9] = molecular target: Metabotropic glutamate receptor 5 (Rattus norvegicus, UniProt P31424); test: Displacement of [3H]ABP688 from mGluR5 in rat brain cortex; type: tissue-based
[10] = Tmax in Sprague-Dawley rat at 30 umol/kg, po; type: ADME, organism-based; details: in vivo; procedure, shortened: as §1
[11] = Second elimination Half life in Sprague-Dawley rat at 10 umol/kg, iv; type: ADME, organism-based; details: in vivo, read-out: beta t1/2 (converted)
Procedure, shortened: (§4)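 Single iv bolus of 10 µmol/kg in Sprague-Dawley rats, n = 3 per group. Plasma concentration-time profile analysed for AUC, clearance, first and second elimination half-lives, MRT and Vss. Brain/plasma AUC ratio also determined.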

[12] = Volume of distribution at steady state in Sprague-Dawley rat at 10 umol/kg, iv; type: ADME, organism-based; details: in vivo, read-out: Vdss; procedure, shortened: as §4
[13] = molecular target: T1, Metabotropic glutamate receptor 5; test: Antagonist activity at human mGluR5 assessed as inhibition of quisqualate-induced intracellular inositol phosphate accumulation; type: functional, cell-based
[14] = Ratio of drug level in brain to plasma in Sprague-Dawley rat at 30 umol/kg, po; type: ADME; procedure, shortened: as §3
Rattus norvegicus [15] = test: Anxiolytic-like activity in water-deprived rat assessed as increase in electrical shock-stimulated lick at 3 mg/kg, po administered 1 hr before test by Vogel conflict test; type: functional, organism-based; set-up: dose 3 mg/kg
[16] = Intrinsic clearance in rat liver microsomes; type: ADME, Microsome
Brain = test: Drug level in rat brain at 2 mg/kg; type: ADME, organism-based; set-up: dose 2 mg/kg; details: in vivo
Procedure, shortened: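 In a fear-potentiated startle run at 0.08–30 mg/kg po, rats were sacrificed immediately after testing. Brains were removed and drug concentration measured by HPLC, reported as mean ± SEM per dose group.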

[17] = First elimination Half life in Sprague-Dawley rat at 10 umol/kg, iv; type: ADME, organism-based; details: in vivo, read-out: beta t1/2 (converted); procedure, shortened: as §4
[18] = molecular target: Metabotropic glutamate receptor 2 (Homo sapiens, UniProt Q14416); test: Inhibition of human mGluR2
[19] = Aqueous solubility at pH 6.8; type: physicochemical
Procedure, shortened: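 Solubility measured at pH 6.8 by a dissolution template potentiometric titration approach, expressed in mg/L.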

[20] = molecular target: T1, Metabotropic glutamate receptor 5; test: Displacement of [3H]ABP688 from human recombinant mGluR5 expressed in CHO cells; type: cell-based
[21] = Oral bioavailability in Sprague-Dawley rat at 30 umol/kg; type: ADME, organism-based; details: in vivo; procedure, shortened: as §1
[22] = Mean retention time in Sprague-Dawley rat at 10 umol/kg, iv; type: ADME, organism-based; details: in vivo; procedure, shortened: as §4
[23] = Displacement of radioligand from glutamate binding site of kinate receptor in rat brain membrane; type: cell membranes; procedure, shortened: as §2
[24] = molecular target: Metabotropic glutamate receptor 7 (Homo sapiens, UniProt Q14831); test: Inhibition of human mGluR7
[25] = Cmax in Sprague-Dawley rat at 30 umol/kg, po; type: ADME, organism-based; set-up: dose 30 umol/kg, route oral; details: in vivo; procedure, shortened: as §1
[26] = AUC in Sprague-Dawley rat at 10 umol/kg, iv; type: ADME, organism-based; details: plasma; procedure, shortened: as §4
[27] = Clearance in Sprague-Dawley rat at 10 umol/kg, iv; type: ADME, organism-based; details: in vivo; procedure, shortened: as §4

T1 sequence (P41594 whole entry): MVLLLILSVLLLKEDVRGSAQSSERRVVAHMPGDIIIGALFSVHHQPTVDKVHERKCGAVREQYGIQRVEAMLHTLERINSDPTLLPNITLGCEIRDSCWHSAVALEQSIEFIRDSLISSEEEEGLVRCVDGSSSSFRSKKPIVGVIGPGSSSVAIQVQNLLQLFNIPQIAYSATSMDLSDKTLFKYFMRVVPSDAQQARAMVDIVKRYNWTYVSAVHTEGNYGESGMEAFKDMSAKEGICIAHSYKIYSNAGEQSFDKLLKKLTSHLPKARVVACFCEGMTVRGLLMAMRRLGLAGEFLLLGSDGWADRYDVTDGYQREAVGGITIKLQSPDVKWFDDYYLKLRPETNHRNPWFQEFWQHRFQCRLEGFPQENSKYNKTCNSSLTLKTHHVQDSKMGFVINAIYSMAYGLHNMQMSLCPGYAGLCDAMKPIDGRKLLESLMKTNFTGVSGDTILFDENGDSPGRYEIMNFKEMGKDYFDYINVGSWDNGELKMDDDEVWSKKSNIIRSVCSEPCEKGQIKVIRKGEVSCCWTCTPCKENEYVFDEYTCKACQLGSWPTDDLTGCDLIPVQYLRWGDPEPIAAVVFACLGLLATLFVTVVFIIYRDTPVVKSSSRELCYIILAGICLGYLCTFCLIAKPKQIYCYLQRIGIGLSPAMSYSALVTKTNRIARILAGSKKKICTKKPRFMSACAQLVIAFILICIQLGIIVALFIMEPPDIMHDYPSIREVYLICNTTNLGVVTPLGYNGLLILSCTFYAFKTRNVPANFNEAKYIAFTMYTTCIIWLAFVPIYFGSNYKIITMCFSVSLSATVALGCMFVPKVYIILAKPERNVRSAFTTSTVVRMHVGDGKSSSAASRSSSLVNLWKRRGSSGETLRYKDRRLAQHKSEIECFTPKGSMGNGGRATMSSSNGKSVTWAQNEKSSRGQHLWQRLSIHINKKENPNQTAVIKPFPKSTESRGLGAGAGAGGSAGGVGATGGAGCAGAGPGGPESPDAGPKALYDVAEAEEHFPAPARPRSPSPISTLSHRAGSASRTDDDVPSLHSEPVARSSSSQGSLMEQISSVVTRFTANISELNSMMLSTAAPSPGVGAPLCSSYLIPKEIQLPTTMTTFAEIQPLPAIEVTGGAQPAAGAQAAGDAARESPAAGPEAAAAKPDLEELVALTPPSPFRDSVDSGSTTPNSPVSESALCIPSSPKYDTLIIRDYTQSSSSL
Sequence of Metabotropic glutamate receptor 5 (Rattus norvegicus, UniProt P31424) (P31424 whole entry): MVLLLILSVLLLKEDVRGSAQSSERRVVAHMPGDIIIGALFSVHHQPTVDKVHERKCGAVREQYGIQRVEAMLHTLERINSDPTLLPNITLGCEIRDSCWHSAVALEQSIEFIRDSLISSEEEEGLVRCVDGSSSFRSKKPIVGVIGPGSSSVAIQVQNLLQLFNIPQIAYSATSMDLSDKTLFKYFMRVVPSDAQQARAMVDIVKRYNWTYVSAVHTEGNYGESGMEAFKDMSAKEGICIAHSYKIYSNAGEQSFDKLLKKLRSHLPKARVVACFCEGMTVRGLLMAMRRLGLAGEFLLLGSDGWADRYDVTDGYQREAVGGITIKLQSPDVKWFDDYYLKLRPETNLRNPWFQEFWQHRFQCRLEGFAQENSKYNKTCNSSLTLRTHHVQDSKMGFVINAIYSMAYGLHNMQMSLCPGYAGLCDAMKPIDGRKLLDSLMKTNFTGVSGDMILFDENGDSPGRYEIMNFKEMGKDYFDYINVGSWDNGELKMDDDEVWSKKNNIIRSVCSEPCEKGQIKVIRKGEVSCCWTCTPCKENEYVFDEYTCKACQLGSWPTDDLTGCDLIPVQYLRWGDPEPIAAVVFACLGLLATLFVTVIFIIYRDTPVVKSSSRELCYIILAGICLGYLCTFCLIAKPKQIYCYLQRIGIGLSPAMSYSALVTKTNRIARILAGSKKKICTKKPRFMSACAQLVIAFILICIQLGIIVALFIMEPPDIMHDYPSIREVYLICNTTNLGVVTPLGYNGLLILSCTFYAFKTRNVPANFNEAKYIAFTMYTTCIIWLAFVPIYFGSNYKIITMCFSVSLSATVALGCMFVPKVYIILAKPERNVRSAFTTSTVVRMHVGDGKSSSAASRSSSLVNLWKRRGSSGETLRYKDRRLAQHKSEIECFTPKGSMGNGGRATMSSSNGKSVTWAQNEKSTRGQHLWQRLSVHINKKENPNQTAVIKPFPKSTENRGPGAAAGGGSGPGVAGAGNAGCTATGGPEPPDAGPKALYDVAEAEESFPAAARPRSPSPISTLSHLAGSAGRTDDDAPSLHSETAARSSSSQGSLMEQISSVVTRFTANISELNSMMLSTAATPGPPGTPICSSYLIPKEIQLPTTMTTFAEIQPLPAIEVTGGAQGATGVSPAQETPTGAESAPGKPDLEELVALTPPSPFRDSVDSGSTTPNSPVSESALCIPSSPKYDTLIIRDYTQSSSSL
Sequence of Metabotropic glutamate receptor 2 (Q14416 whole entry): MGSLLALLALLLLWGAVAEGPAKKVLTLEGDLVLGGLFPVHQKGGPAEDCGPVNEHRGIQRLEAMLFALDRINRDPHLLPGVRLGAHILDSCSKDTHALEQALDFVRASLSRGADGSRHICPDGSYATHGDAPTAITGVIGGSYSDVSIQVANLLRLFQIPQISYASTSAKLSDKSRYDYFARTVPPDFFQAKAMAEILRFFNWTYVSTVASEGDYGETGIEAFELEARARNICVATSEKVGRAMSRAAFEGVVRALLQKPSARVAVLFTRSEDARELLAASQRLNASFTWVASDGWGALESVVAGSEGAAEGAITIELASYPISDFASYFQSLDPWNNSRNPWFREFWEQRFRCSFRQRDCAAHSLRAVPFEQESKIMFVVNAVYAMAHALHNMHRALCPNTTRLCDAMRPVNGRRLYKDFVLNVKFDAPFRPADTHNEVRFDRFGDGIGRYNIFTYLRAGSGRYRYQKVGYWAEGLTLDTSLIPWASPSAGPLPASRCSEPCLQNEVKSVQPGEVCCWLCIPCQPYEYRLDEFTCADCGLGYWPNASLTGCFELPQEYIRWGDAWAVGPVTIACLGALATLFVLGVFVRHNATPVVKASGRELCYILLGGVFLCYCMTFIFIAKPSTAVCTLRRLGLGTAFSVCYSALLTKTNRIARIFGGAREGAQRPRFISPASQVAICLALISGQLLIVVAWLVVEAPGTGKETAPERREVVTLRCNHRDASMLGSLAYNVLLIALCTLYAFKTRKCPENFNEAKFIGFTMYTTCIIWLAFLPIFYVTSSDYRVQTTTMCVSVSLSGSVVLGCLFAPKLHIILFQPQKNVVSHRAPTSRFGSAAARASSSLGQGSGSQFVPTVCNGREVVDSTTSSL
Sequence of Metabotropic glutamate receptor 1 (Q13255 whole entry): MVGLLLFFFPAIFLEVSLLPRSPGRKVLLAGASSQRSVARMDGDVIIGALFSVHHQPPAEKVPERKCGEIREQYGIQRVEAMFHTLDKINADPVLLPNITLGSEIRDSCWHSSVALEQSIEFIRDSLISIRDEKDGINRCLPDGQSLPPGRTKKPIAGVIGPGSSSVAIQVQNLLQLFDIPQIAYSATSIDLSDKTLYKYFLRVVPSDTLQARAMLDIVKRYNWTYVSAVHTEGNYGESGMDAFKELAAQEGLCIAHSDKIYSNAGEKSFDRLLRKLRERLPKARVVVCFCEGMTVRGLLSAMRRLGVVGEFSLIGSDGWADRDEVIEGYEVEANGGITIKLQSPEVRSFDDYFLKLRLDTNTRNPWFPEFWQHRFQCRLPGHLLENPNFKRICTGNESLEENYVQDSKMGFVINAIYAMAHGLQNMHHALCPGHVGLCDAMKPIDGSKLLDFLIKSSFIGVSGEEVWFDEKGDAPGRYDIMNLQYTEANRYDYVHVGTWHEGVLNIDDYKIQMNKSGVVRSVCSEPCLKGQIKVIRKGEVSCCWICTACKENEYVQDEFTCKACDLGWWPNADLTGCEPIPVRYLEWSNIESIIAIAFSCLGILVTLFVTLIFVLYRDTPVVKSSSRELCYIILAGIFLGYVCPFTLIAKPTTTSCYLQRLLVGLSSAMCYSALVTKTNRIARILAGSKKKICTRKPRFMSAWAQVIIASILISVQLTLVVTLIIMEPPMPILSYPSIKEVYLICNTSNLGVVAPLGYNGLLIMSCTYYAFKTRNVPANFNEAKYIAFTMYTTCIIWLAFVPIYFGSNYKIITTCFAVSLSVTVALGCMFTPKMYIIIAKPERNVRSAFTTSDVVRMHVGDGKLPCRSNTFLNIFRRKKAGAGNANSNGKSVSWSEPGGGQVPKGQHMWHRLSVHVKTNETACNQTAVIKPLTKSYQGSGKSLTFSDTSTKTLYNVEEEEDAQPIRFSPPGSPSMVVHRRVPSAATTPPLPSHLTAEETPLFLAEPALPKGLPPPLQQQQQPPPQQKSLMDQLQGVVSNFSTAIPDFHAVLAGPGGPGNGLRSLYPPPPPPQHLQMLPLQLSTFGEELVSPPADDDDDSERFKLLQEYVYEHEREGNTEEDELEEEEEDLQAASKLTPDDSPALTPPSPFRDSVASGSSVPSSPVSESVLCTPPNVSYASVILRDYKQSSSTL

SMILES: CC[C@@H]1CCCCN1C(=O)c1cnc(Nc2ccc(C)nc2)c(Cl)c1
- IC50 [1]: > 10 µM
- AUC [2]: 7.23 µM·h
- IC50 (Glutamate NMDA receptor): > 10 µM
- Activity (Mus musculus): Active
- microsomal CLint [3]: 89 µL/min/mg
- IC50 [4]: > 10 µM
- IC50 [5]: 0.032 µM
- Kp [6]: 1.36
- Activity (Rattus norvegicus [7]): Dose-dependent effect
- Activity (Rattus norvegicus [8]): Active
- Ki [9]: 0.03 µM
- Tmax [10]: 15 min
- half-life [11]: 54 min
- Vd [12]: 2 L/kg
- IC50 [13]: 0.036 µM
- Kp [14]: 1.3
- Activity (Rattus norvegicus [15]): inactive
- microsomal CLint [16]: 87 µL/min/mg
- Drug uptake (Brain): 127 pmol/g
- half-life [17]: 18 min
- IC50 [18]: > 10 µM
- solubility [19]: 58 µg/mL (≈ 162 µM)
- Ki [20]: 0.038 µM
- bioavailability [21]: 54%
- MRT [22]: 54 min
- IC50 [23]: > 10 µM
- IC50 [24]: > 10 µM
- Cmax [25]: 1230 nM
- AUC [26]: 4.48 µM·h
- clearance [27]: 37.2 mL/min/kg

SMILES: Cc1ccc(Nc2ncc(C(=O)N3CCCCC3)cc2Cl)cn1
- microsomal CLint [3]: 33 µL/min/mg
- microsomal CLint [16]: 48 µL/min/mg
- solubility [19]: 150 µg/mL (≈ 453 µM)

SMILES: CC1CCCN(C(=O)c2cc(Nc3ccc(Cl)cc3)[nH]n2)C1 (configuration not stated)
- IC50 [5]: > 10 µM

SMILES: O=C(c1ccc(Nc2ccccc2)nc1)N1CCCCC1
- IC50 [5]: 10 µM

SMILES: Cc1ccc(Nc2ncc(C(=O)N3CCCC[C@@H]3C)cc2Cl)cn1
- microsomal CLint [3]: 39 µL/min/mg
- IC50 [5]: 1.4 µM
- microsomal CLint [16]: 68 µL/min/mg
- solubility [19]: 499 µg/mL (≈ 1450 µM)

SMILES: CCCCC1CCCCN1C(=O)c1cnc(Nc2ccc(C)nc2)c(Cl)c1 (racemic)
- microsomal CLint [3]: 227 µL/min/mg
- IC50 [5]: 0.136 µM
- IC50 [13]: 0.005 µM
- microsomal CLint [16]: 637 µL/min/mg
- solubility [19]: < 3 µg/mL

SMILES: Cc1cccc(Nc2ccc(C(=O)N3CCCCC3)cn2)n1
- IC50 [5]: > 10 µM

SMILES: COc1ccc(Nc2ccc(C(=O)N3CCCCC3)cn2)cc1
- IC50 [5]: 1.8 µM

SMILES: O=C(c1ccc(Nc2ccc(Cl)cc2)nc1)N1CCCC1
- IC50 [5]: 5.4 µM

SMILES: CCCC1CCCCN1C(=O)c1cnc(Nc2ccc(C)nc2)c(Cl)c1 (racemic)
- microsomal CLint [3]: 224 µL/min/mg
- IC50 [5]: 0.09 µM
- IC50 [13]: 0.016 µM
- microsomal CLint [16]: 885 µL/min/mg
- solubility [19]: < 3 µg/mL

SMILES: CC1CCCN(C(=O)c2ccc(Nc3ccc(Cl)cc3)nc2)C1 (racemic)
- IC50 [5]: 0.53 µM

SMILES: O=C(NC1CCCCC1)c1ccc(Nc2ccc(Cl)cc2)nc1
- IC50 [5]: > 10 µM

SMILES: CN(c1ccc(Cl)cc1)c1ccc(C(=O)N2CCCCC2)cn1
- IC50 [5]: > 10 µM

SMILES: O=C(c1ccc(Nc2ccc(Cl)cc2)nc1)N1CCCCC1
- IC50 [5]: 0.31 µM

SMILES: Cc1ccc(Nc2ccc(C(=O)N3CCCCC3)cn2)cn1
- IC50 [5]: 0.42 µM

SMILES: O=C(c1cnc(Nc2ccc(Cl)cc2)cn1)N1CCCCC1
- IC50 [5]: > 10 µM

SMILES: CC1CCCCN1C(=O)c1ccc(Nc2ccc(Cl)cc2)nc1 (racemic)
- IC50 [5]: 0.43 µM

SMILES: CC[C@H]1CCCCN1C(=O)c1cnc(Nc2ccc(C)nc2)c(Cl)c1
- microsomal CLint [3]: 216 µL/min/mg
- IC50 [5]: 0.39 µM
- IC50 [13]: 0.36 µM
- microsomal CLint [16]: 190 µL/min/mg
- solubility [19]: 56 µg/mL (≈ 156 µM)

SMILES: O=C(c1ccc(Nc2ccc(Cl)cn2)nc1)N1CCCCC1
- IC50 [5]: 10 µM

SMILES: CCC1CCCCN1C(=O)c1cnc(Nc2ccc(C)nc2)c(Cl)c1 (racemic)
- microsomal CLint [3]: 138 µL/min/mg
- IC50 [5]: 0.11 µM
- IC50 [13]: 0.09 µM
- microsomal CLint [16]: 220 µL/min/mg
- solubility [19]: 122 µg/mL (≈ 340 µM)

SMILES: Cc1ccc(Nc2ccc(C(=O)N3CCCCC3)cn2)cc1
- IC50 [5]: 2.3 µM

SMILES: O=C(c1ccc(Nc2ccccc2Cl)nc1)N1CCCCC1
- IC50 [5]: > 10 µM

SMILES: CC1CCN(C(=O)c2ccc(Nc3ccc(Cl)cc3)nc2)CC1
- IC50 [5]: 2.3 µM

SMILES: O=C(c1ccc(Nc2ccc(Cl)cc2)nc1)N1CCCCCCC1
- IC50 [5]: 2.3 µM

SMILES: CC1CCCN(C(=O)c2ccc(Oc3ccc(Cl)cc3)nc2)C1 (configuration not stated)
- IC50 [5]: > 10 µM

SMILES: COc1cc(C(=O)N2CCCCC2)cnc1Nc1ccc(Cl)cc1
- IC50 [5]: 2.1 µM

SMILES: CC1CCCN(C(=O)c2ccc(Nc3ccc(Cl)cc3)nn2)C1 (configuration not stated)
- IC50 [5]: 0.72 µM

SMILES: CCC1CCCN(C(=O)c2cnc(Nc3ccc(C)nc3)c(Cl)c2)C1 (racemic)
- microsomal CLint [3]: 171 µL/min/mg
- microsomal CLint [16]: 417 µL/min/mg
- solubility [19]: 15 µg/mL (≈ 41.8 µM)

SMILES: O=C(c1ccc(NC2CCCCC2)nc1)N1CCCCC1
- IC50 [5]: > 10 µM

SMILES: O=C(c1ccc(Nc2ccc(Cl)cc2)nc1)N1CCCCCC1
- IC50 [5]: 0.25 µM

SMILES: O=C(c1ccc(Nc2ccc(F)cc2)nc1)N1CCCCC1
- IC50 [5]: 2.3 µM

SMILES: CC[C@@H]1CCCN(C(=O)c2cnc(Nc3ccc(C)nc3)c(Cl)c2)C1
- microsomal CLint [3]: 322 µL/min/mg
- microsomal CLint [16]: 643 µL/min/mg
- solubility [19]: 95 µg/mL (≈ 265 µM)

SMILES: Cc1ccc(Nc2ncc(C(=O)N3CCCC(C)C3)cc2Cl)cn1 (racemic)
- microsomal CLint [3]: 60 µL/min/mg
- microsomal CLint [16]: 38 µL/min/mg

SMILES: CC1CCCN(C(=O)c2cnc(Nc3ccc(Cl)cc3)nc2)C1 (configuration not stated)
- IC50 [5]: 0.98 µM

SMILES: O=C(c1ccc(Nc2cccc(Cl)c2)nc1)N1CCCCC1
- IC50 [5]: > 10 µM

SMILES: O=C(c1ccc(Nc2ccc(Cl)c(Cl)c2)nc1)N1CCCCC1
- IC50 [5]: > 10 µM

SMILES: CC1CCCN(C(=O)c2ccc(Nc3ccc(Cl)cc3)cc2)C1 (configuration not stated)
- IC50 [5]: 1.6 µM

SMILES: CCN(CC)C(=O)c1ccc(Nc2ccc(Cl)cc2)nc1
- IC50 [5]: 0.46 µM

SMILES: Cc1ccc(Nc2ncc(C(=O)N3CCCC[C@H]3C)cc2Cl)cn1
- microsomal CLint [3]: 44 µL/min/mg
- IC50 [5]: 0.24 µM
- IC50 [13]: 0.43 µM
- microsomal CLint [16]: 73 µL/min/mg
- solubility [19]: 216 µg/mL (≈ 626 µM)

SMILES: CC[C@H]1CCCN(C(=O)c2cnc(Nc3ccc(C)nc3)c(Cl)c2)C1
- microsomal CLint [3]: 174 µL/min/mg
- microsomal CLint [16]: 687 µL/min/mg
- solubility [19]: < 3 µg/mL

SMILES: CC1CCCN(C(=O)c2cnc(Nc3ccc(Cl)cc3)c(Cl)c2)C1 (configuration not stated)
- IC50 [5]: 0.095 µM
